{"source": "ChEMBL document CHEMBL1143088", "about": "“Non-acidic pyrazole EP1 receptor antagonists with in vivo analgesic efficacy” (Bioorg Med Chem Lett, 2008)", "key": {"Rattus norvegicus [1]": {"test_system": "Rattus norvegicus", "assay": "Reversal of FCA-induced hypersensitivity in orally dosed rat assessed as reduction in weight bearing administered with DMSO and PEG400 as vehicle", "format": "functional", "conditions": "po", "outline": "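Rats with CFA-induced inflammatory pain were dosed orally at 1, 3 and 10 mg/kg or 1, 3, 10 and 30 mg/kg. The vehicle was 1% DMSO, 66% PEG400 and 33% water. Weight bearing was read 1 h post-dose and samples were taken then. Brain:blood ratio was measured in the 10 mg/kg group (n=7). ED50 was derived in mg/kg.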"}, "[2]": {"molecular_target": "T1, Prostaglandin E2 receptor EP3 subtype (Homo sapiens, UniProt P43115)", "T1 sequence (P43115 whole entry)": "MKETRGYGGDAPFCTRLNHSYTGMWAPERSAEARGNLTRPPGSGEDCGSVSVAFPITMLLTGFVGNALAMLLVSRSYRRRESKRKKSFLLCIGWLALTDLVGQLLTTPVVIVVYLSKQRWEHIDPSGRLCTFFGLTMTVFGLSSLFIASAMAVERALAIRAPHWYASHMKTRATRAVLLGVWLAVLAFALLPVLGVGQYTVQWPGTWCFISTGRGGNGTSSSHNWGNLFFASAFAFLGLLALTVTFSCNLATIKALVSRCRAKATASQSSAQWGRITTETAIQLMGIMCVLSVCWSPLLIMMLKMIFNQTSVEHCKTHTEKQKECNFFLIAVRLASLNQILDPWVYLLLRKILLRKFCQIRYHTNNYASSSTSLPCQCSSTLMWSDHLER", "assay": "Antagonist activity at PGE2-EP3 receptor assessed as PGE2-induced intracellular calcium mobilization", "format": "functional, cell-based"}, "Cytochrome P450 2D6": {"molecular_target": "Cytochrome P450 2D6 (Homo sapiens, UniProt P10635)", "sequence (P10635 whole entry)": "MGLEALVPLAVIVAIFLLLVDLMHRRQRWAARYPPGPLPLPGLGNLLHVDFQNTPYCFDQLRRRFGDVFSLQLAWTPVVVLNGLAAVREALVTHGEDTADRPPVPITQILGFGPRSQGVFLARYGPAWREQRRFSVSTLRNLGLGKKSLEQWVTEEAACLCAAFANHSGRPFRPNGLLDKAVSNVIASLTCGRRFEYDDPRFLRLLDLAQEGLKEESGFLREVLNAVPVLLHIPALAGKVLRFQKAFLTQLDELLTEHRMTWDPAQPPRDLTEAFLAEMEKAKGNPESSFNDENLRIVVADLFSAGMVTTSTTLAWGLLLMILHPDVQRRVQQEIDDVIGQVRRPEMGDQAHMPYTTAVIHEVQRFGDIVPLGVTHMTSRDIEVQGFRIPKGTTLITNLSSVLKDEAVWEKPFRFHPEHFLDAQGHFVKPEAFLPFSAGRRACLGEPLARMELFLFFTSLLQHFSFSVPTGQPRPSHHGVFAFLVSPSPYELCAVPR", "assay": "Inhibition of CYP2D6", "format": "ADME"}, "[3]": {"molecular_target": "T2, Prostaglandin E2 receptor EP1 subtype (Homo sapiens, UniProt P34995)", "T2 sequence (P34995 whole entry)": "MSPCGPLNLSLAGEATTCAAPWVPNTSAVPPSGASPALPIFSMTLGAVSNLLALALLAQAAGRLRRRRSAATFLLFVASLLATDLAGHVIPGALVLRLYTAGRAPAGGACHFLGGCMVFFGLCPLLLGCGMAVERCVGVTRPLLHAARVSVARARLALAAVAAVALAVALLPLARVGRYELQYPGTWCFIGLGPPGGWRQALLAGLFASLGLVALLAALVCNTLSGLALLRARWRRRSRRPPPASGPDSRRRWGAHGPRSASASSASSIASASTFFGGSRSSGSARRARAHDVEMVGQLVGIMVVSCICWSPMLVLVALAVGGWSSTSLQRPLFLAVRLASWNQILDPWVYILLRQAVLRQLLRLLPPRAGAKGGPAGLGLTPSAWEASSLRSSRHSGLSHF", "assay": "Antagonist activity at PGE2-EP1 receptor assessed as PGE2-induced response by schild analysis", "format": "functional", "conditions": "read-out: pA2 (converted)"}, "Cytochrome P450 1A2": {"molecular_target": "T3, Cytochrome P450 1A2 (Homo sapiens, UniProt P05177)", "T3 sequence (P05177 whole entry)": "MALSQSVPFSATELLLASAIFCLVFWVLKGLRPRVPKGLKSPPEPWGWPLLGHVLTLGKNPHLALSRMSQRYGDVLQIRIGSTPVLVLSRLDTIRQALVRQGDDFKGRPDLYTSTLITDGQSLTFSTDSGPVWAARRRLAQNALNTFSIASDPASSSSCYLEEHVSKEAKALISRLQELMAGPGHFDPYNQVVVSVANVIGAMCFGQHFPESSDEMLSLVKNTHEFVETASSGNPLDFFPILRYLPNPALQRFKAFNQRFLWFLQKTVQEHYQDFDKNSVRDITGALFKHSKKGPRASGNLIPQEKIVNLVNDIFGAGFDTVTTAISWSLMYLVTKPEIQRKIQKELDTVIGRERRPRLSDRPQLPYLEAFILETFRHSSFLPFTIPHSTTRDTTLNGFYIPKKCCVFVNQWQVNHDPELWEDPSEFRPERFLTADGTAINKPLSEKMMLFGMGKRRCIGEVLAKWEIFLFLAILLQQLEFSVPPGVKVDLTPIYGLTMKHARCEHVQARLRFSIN", "assay": "Inhibition of CYP1A2", "format": "ADME"}, "Cytochrome P450 3A4": {"molecular_target": "Cytochrome P450 3A4 (Homo sapiens, UniProt P08684)", "sequence (P08684 whole entry)": "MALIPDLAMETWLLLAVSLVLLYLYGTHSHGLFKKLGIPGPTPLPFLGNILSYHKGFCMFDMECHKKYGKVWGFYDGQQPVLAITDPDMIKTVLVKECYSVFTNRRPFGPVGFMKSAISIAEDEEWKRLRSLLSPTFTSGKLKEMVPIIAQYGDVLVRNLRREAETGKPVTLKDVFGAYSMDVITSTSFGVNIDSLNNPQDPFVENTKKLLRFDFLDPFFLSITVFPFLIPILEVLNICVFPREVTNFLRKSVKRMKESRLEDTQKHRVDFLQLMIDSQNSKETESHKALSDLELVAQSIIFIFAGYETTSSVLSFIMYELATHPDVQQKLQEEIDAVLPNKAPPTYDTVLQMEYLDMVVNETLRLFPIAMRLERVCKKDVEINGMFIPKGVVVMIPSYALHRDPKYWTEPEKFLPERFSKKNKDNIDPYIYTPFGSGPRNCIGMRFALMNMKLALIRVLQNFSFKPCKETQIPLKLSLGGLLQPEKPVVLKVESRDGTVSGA", "assay": "Inhibition of CYP3A4", "format": "ADME"}, "[4]": {"molecular_target": "T2, Prostaglandin E2 receptor EP1 subtype", "assay": "Displacement of [3H]PGE2 from human PGE2-EP1 receptor expressed in CHO-K1 cells", "format": "cell-based"}, "Blood [5]": {"test_system": "Blood", "assay": "Drug uptake in FCA-induced hypersensitivity rat blood at 3 mg/kg, po administered with NMP as vehicle", "conditions": "in vivo"}, "Blood [6]": {"test_system": "Blood", "assay": "Drug uptake in FCA-induced hypersensitivity rat blood at 10 mg/kg, po administered with NMP as vehicle", "format": "ADME, organism-based", "design": "dose 10 mg/kg, route oral", "conditions": "in vivo, read-out: Drug uptake", "outline": "(§1)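 CFA inflammatory pain rats dosed orally at 1, 3 and 10 mg/kg in 2% NMP, 2% miglyol, 2% solutol–Kleptose in water; samples taken 1 h post-dose. Blood levels mean of seven rats; brain level at 10 mg/kg only, mean of three rats.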"}, "Brain": {"test_system": "Brain", "assay": "Drug uptake in FCA-induced hypersensitivity rat brain at 10 mg/kg, po administered with NMP as vehicle", "format": "ADME, organism-based", "design": "dose 10 mg/kg, route oral", "conditions": "read-out: Drug uptake, in vivo", "outline": "as §1"}, "Rattus norvegicus [7]": {"test_system": "Rattus norvegicus", "assay": "Reversal of FCA-induced hypersensitivity in orally dosed rat assessed as reduction in weight bearing administered with NMP as vehicle", "format": "functional", "conditions": "po", "outline": "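Oral dosing in the rat CFA inflammatory pain model was at 1, 3 and 10 mg/kg. The vehicle was 2% NMP, 2% miglyol and 2% solutol–Kleptose in water. Weight bearing was assessed 1 h post-dose. Blood was sampled at 1 h (seven rats), and brain at 10 mg/kg (three rats). ED50 was given in mg/kg.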"}, "Cytochrome P450 2C19": {"molecular_target": "Cytochrome P450 2C19 (Homo sapiens, UniProt P33261)", "sequence (P33261 whole entry)": "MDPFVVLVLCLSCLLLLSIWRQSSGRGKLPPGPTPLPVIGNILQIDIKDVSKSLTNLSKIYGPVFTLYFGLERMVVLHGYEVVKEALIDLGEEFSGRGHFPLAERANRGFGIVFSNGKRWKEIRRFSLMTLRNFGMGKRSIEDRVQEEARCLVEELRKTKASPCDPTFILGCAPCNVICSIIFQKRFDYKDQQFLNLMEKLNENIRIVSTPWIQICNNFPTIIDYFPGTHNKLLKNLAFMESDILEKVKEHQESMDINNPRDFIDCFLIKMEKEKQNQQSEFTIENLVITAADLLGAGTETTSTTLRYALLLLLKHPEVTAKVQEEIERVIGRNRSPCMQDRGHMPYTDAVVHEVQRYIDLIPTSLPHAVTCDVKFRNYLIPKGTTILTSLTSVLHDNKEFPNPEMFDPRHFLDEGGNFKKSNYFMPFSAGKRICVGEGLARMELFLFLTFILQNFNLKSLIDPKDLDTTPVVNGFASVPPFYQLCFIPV", "assay": "Inhibition of CYP2C19", "format": "ADME"}, "Cytochrome P450 2C9": {"molecular_target": "Cytochrome P450 2C9 (Homo sapiens, UniProt P11712)", "sequence (P11712 whole entry)": "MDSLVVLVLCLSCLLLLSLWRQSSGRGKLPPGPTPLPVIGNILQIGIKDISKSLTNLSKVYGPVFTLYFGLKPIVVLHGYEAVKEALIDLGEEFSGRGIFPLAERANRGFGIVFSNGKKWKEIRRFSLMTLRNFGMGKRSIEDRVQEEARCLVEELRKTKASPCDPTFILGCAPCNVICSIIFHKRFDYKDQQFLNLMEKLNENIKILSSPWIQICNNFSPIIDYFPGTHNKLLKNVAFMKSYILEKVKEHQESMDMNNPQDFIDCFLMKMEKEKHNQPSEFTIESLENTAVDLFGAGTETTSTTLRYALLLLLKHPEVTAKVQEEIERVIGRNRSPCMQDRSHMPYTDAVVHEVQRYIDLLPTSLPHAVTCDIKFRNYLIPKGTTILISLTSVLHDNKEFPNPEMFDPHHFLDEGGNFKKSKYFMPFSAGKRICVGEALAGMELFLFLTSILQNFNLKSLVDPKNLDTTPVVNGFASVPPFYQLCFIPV", "assay": "Inhibition of CYP2C9", "format": "ADME"}, "[8]": {"assay": "Ratio of drug level in brain to blood in FCA-induced hypersensitivity rat at 10 mg/kg, po administered with NMP as vehicle", "format": "ADME, organism-based", "design": "dose 10 mg/kg, route oral", "outline": "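CFA inflammatory pain model in rats, oral dosing at 1, 3 and 10 mg/kg in 2% NMP, 2% miglyol and 2% solutol–Kleptose in water. Samples taken 1 h post-dose with the weight-bearing readout. Brain concentration measured at 10 mg/kg only; brain:blood ratio is the mean of three rats, with blood levels the mean of seven.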"}, "Blood [9]": {"test_system": "Blood", "assay": "Drug uptake in FCA-induced hypersensitivity rat blood at 1 mg/kg, po administered with NMP as vehicle", "format": "ADME, organism-based", "design": "dose 1 mg/kg, route oral", "conditions": "in vivo, read-out: Drug uptake", "outline": "as §1"}, "[10]": {"molecular_target": "T2, Prostaglandin E2 receptor EP1 subtype", "assay": "Antagonist activity at PGE2-EP1 receptor assessed as PGE2-induced intracellular calcium mobilization", "format": "functional, cell-based"}, "[11]": {"assay": "Distribution coefficient, logD at pH 7.4", "format": "physicochemical", "conditions": "octanol/water", "outline": "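Distribution coefficient between n-octanol and water buffered to pH 7.4; log10 of ratio of equilibrium concentrations of all species.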"}, "[12]": {"assay": "Ratio of drug level in brain to blood in FCA-induced hypersensitivity rat at 10 mg/kg, po administered with DMSO and PEG400 as vehicle", "format": "ADME, organism-based", "design": "dose 10 mg/kg, route oral", "outline": "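Rats with CFA-induced inflammatory pain dosed orally at 1, 3, 10 (and 30) mg/kg in 1% DMSO, 66% PEG400, 33% water. Blood and brain sampled 1 h post-dose, alongside the weight-bearing readout. Brain:blood ratio taken from the 10 mg/kg group, mean of seven rats.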"}}, "data": [{"smiles": "Cc1cc(NC(=O)OC(C)C)nn1Cc1cc(Cl)ccc1OCc1ccccc1", "values": [{"measurement": "ED50", "setting": "Rattus norvegicus [1]", "result": 1.89, "unit": "mg/kg"}, {"measurement": "Ki", "setting": "[2]", "result": "> 10", "unit": "µM"}, {"measurement": "IC50", "setting": "Cytochrome P450 2D6", "result": "> 100", "unit": "µM"}, {"measurement": "Kb", "setting": "[3]", "result": 0.00794, "unit": "µM"}, {"measurement": "IC50", "setting": "Cytochrome P450 1A2", "result": 7.8, "unit": "µM"}, {"measurement": "IC50", "setting": "Cytochrome P450 3A4", "result": "> 81", "unit": "µM"}, {"measurement": "IC50", "setting": "[4]", "result": 0.0316, "unit": "µM"}, {"measurement": "concentration", "setting": "Blood [5]", "result": 749, "unit": "nM"}, {"measurement": "concentration", "setting": "Blood [6]", "result": 1400, "unit": "nM"}, {"measurement": "concentration", "setting": "Brain", "result": 3330, "unit": "nM"}, {"measurement": "ED50", "setting": "Rattus norvegicus [7]", "result": 4.6, "unit": "mg/kg"}, {"measurement": "IC50", "setting": "Cytochrome P450 2C19", "result": "> 100", "unit": "µM"}, {"measurement": "IC50", "setting": "Cytochrome P450 2C9", "result": 17, "unit": "µM"}, {"measurement": "Kp", "setting": "[8]", "result": 2.2}, {"measurement": "concentration", "setting": "Blood [9]", "result": 153, "unit": "nM"}, {"measurement": "Ki", "setting": "[10]", "result": 0.0501, "unit": "µM"}, {"measurement": "logD", "setting": "[11]", "result": "> 3.7"}, {"measurement": "Kp", "setting": "[12]", "result": 1.73}]}]}
